Sampled rows, rich in hits. Any-hit rate of the full collection: about 8.9%.
MT stabilize HCS: microtubule stabilization, imaging screen; HeLa tubulin immunostaining HCS, 24 h; share of cells brighter than vehicle mean+2SD; % tubulin-high responders, % at 10 µM; hit rate 0.83% among 200,000; AID 2205;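 active = plate Z-score above 3 for both tubulin-high and condensed-nucleus cell shares, with cell loss under 80%, at 10 µM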;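 also: anti alpha tubulin signal scored within the nucleus-defined area of each cell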
L major viab: Leishmania major promastigote growth inhibition; Leishmania major promastigotes, resazurin fluorescence viability; inhibition, % at 10 µM; AID 1063; hit rate 9% among 200,000; in the data active = inhibition above about 50%;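 also: promastigotes grown with compound for 44 hours at 28 °C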
HSV replic up: increases HSV replication in cells. HSV replication augmentation in cells, fold increase. AID 1956. hit rate 0.005% among 220,000. maximum fold increase; in the data active = maximum fold increase above about 1.5; tested in PC3 cells
bCat nuc transl: modulators of beta-catenin nuclear translocation. HeLa beta-catenin nuclear translocation, immunofluorescence imaging. nuclear translocation activity, % at 5 µM. hit rate 0.3% among 190,000;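 active = nuclear translocation activity above 50% at 5 µM, with a well cell count of 50 or more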;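 also: per-cell ratio of nuclear to cytoplasmic median beta-catenin stain intensity; plate controls were DMSO negative control for no effect and GSK-3 inhibitor IX positive control for full effect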
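System: Human HeLa cells, endogenous beta-catenin | Compound dosing: 5 µM primary, 0.02–20 µM confirmation | Timing: 24 h compound exposure at 37°C, 5% CO2 | Measured by: Fluorescence imaging of beta-catenin antibody stain plus DAPI | Read-out basis: % activation of per-cell nuclear versus cytoplasmic median beta-catenin signal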
Dynein transport: blocks dynein driven cargo transport along microtubules. 3617.4 mouse cells, GR-EGFP nuclear translocation imaging; test concentration mostly 20 µM; stimulated with dexamethasone, 1 µM; hits give low values. hit rate 0.47% among 220,000. z-score, hits read low;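 active = plate z-score of nuclear minus cytoplasmic receptor signal below a set negative limit, without overly bright fluorescence or cell loss, cut at about -3.5 in these data, passing the limit was not always enough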;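 also: z-score of nuclear minus cytoplasmic ring GR-EGFP intensity difference per well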
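Buffer or medium: tet-free, stripped-serum medium; reagent: dexamethasone at 1.0 µM final, 30 min; incubation: 48 h induction, 1 h compound, 30 min dex at 37 °C; measured by: formaldehyde fixation, Hoechst nuclear stain, 10x automated fluorescence imaging; read-out: nuclear-to-cytoplasmic GR-EGFP distribution per well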
* marks the source's active call; other numbers are inactive results; i = inactive; ? = inconclusive; / = no result given.

SMILES	MT stabilize HCS	L major viab	HSV replic up	bCat nuc transl	Dynein transport
Cc1sc(NC(=O)c2ccco2)c(C(c2cccnc2)N2CCC(C)CC2)c1C (centres undefined)	3.3	91.4*	i	-2.2	-0.953
CN(C)S(=O)(=O)c1ccc(N2CCCC2)c(C(=O)Nc2nc3ccccc3s2)c1	1.0	1.8	i	-3.4	0.0456
Cc1cc(N=Cc2c(O)n(-c3cccc(Cl)c3)c(=O)c3ccccc23)no1	2.4	1.3	i	-4.9	0.837
CC1=NOC(=O)/C1=C\c1ccc(-c2ccc(Cl)cc2Cl)o1	1.9	92.9*	/	2.8	-1.94
Cc1ccc(NC(=O)CSCC(N)=O)cc1C	3.1	-3.8	i	1.3	-0.221
COc1cc(-c2cc(-c3ccc(O)cc3)nc(N)c2C#N)ccc1O	1.4	34.0	i	-0.2	-1.05
COc1ccc(-c2[nH]ncc2CN2CCCO2)c(F)c1	2.0	-0.5	i	-0.8	2.13
Cc1[nH]nc2c1C(c1cc(Br)cs1)C(C#N)=C(N)O2 (centres undefined)	7.1	98.7*	i	3.7	0.725
CCOC(=O)c1c(CSc2nc(C)cc(C)c2C#N)n(C)c2cc(Br)c(OC(C)=O)cc12	8.0	96.0*	i	3.0	-0.522
O=C(CSc1nn(-c2ccccc2)c(=S)s1)Nn1cnnc1	3.8	-3.2	/	1.0	-0.465
CCOC(=O)c1sc2ccc(S(=O)(=O)N3CCOCC3)cc2c1N	2.2	-1.0	i	-1.2	0.0879
CC1=C(C(=O)OCC2CCCO2)C(c2ccc(C)o2)C2=C(CC(c3ccc(F)cc3)CC2=O)N1 (centres undefined)	4.4	3.6	i	/	0.668
CCc1nnc(NC(=O)CSc2nnc3c(C)cc4c(C)ccc(C)c4n23)s1	20.4*	-7.6	i	63.1*	-0.992
O=C(/C=C1\C(=O)Nc2ccccc21)/C=C1\C(=O)Nc2ccccc21	/	/	i	24.8	-4.41*
Cc1cc(C(=O)COC(=O)c2ccc([N+](=O)[O-])o2)c(C)n1CC1CCCO1 (centres undefined)	4.6	81.5*	i	11.7	0.298
Cc1ccc2nc(NC(=O)CCNS(=O)(=O)c3ccc(Br)s3)sc2c1	6.1	97.9*	i	-2.6	0.112
Cc1onc(-c2ccccc2)c1C(=O)Nc1sc2c(c1C#N)CCC(C)C2 (centres undefined)	27.2*	11.2	i	0.5	1.27
CN(c1ccc(C(=O)Nc2ccccn2)cc1)S(=O)(=O)c1ccccc1	3.7	29.7	i	-0.1	-0.0457
Cc1ccc(NC(=O)C(=O)N2CCCC2)cc1Cl	3.5	-8.9	i	-2.9	-0.202
O=C(CCCn1nnc(-c2cccnc2)n1)c1ccc(F)cc1	4.4	-5.1	i	-2.6	-0.668
Cc1ccnc(SCc2cc(=O)c(OC(=O)c3ccc(Cl)c([N+](=O)[O-])c3)co2)n1	4.4	96.1*	i	0.4	-0.945
O=C(COc1ccc(Br)cc1CNCCCN1CCOCC1)Nc1ccccc1	8.4	90.6*	i	-3.8	-0.392
CCSC1=C(C#N)C(c2ccc(C)s2)CC(=O)N1 (centres undefined)	2.9	-1.8	i	0.5	-0.947
CC(C)[C@H](NS(=O)(=O)c1ccc2c(c1)OCCO2)C(=O)OCC(=O)Nc1ccccc1Cl	3.4	66.2*	i	1.6	-0.552
O=C(c1ccccc1)c1ccccn1	2.0	-1.0	i	0.5	0.156
SMILES	MT stabilize HCS	L major viab	HSV replic up	bCat nuc transl	Dynein transport
CCOC(=O)c1c(NC(=O)CSc2nnc(-c3ccccc3C)n2C)sc(C(C)=O)c1C	7.3	73.3*	i	-0.1	-0.736
Cn1c(CO)cnc1-c1ccccc1	/	/	i	0.7	-0.457
O=C(COC(=O)c1c2c(nc3ccccc13)CCCC2)Nc1ccc2c(c1)OCO2	3.1	59.3*	i	0.3	-0.106
CCc1ccc(N/C(SC)=C(/C#N)C(N)=O)cc1	3.3	-6.1	i	0.3	-0.721
O=C(CSc1nc(O)cc(=O)[nH]1)Nc1ccc2c(c1)CCC2	4.0	-2.8	i	-2.3	0.665
O=C(NCCCN1CCN(c2cccc(Cl)c2)CC1)C1(S(=O)(=O)c2ccc(Cl)cc2)CC1	3.7	99.8*	i	-2.4	1.01
CCCCN(CC)S(=O)(=O)c1ccc(C(=O)N(CCCN(C)C)c2nc3cc(C)cc(C)c3s2)cc1	33.4	100.1*	i	-4.6	2.9
CCOC(=O)Cc1csc(NC(=O)CSc2nnc(-c3ccc(NS(=O)(=O)CC)cc3)o2)n1	4.8	1.0	i	/	-0.118
CSc1ccc(C(C(C(=O)c2cccs2)N2CCOCC2)N2CCOCC2)cc1 (centres undefined)	1.4	4.1	i	-2.9	0.611
O=C(Cn1cccc1)NCc1cccs1	6.0	-5.1	i	/	1.13
Cn1c(=O)c2c(nc(CN3CCN(Cc4ccccc4)CC3)n2Cc2cccc(Cl)c2)n(C)c1=O	2.8	19.6	i	0.0	-0.568
Cc1ccc(C(C)C)c(OCCCN(C)Cc2ccccc2)c1	6.5	96.3*	i	/	0.733
O=C(COc1ccc(/C=N/NC(=O)c2ccccc2O)cc1)Nc1ccc([N+](=O)[O-])cc1	4.4	-9.6	i	-0.8	-0.889
Cc1cc(Br)ccc1OCCCCN1CCCCC1	2.0	99.5*	i	0.4	-0.0173
Cc1c(CCOC(=O)CC23CC4CC(CC(C)(C4)C2)C3)sc[n+]1CC(=O)c1ccccc1	2.3	92.4*	i	0.7	-4.25
Nc1ccccc1Nc1ccncc1[N+](=O)[O-]	3.3	-6.5	i	1.1	-0.732
CCNC(=O)CSc1nnc(C2CC2)n1-c1ccccc1	2.3	-2.0	i	-1.8	-0.109
Cc1cccc(C)c1NC(=S)N1CCC(N(C)CC2CCCO2)CC1 (centres undefined)	1.8	48.8	i	/	1.66
COC(=O)c1c(O)ccc(Oc2ccccc2)c1C(=O)OC	/	/	i	0.3	/
CC(=O)COc1ccc2c3c(c(=O)oc2c1)CCCC3	6.9	2.9	i	-2.5	-0.651
CCN(CC)CCN(CC)Cc1ccccc1Br	3.8	95.7*	i	0.0	0.314
c1cncc(-c2nc3ccccc3s2)c1	/	/	i	-1.9	0.43
O=C(CNC(=O)c1ccccc1)N/N=C/c1ccc([N+](=O)[O-])s1	1.8	100.5*	i	-4.8	-0.477
CN(C)c1ccc(-c2nc3n(n2)C(c2cccnc2)C2=C(CC(C)(C)CC2=O)N3)cc1 (centres undefined)	5.6	91.7*	i	1.0	-1.08
CCN1CCN(/C=N/c2nc3c(s2)CCCC3)CC1	2.8	6.1	i	-0.2	-0.282
CCOc1cc(/C=C2/SC(=S)NC2=O)ccc1OC(=O)c1ccco1	2.2	2.9	4.61*	0.2	0.611
O=C(Nc1nnc(COc2ccc(Cl)cc2)s1)c1cccs1	2.5	-4.1	?	-2.5	1.67
CCN(CC)CCn1c(SCC(=O)NCCC2=CCCCC2)nc2c(sc3ccccc32)c1=O	2.1	67.9*	i	-2.1	-0.493
O=C(CC(SCCO)c1ccc2c(c1)OCO2)c1ccco1 (centres undefined)	6.0	56.5*	i	/	-2.12
